Test results: BindingDB's records for doi:10.1016/j.bmcl.2014.05.064 (The University of Tokyo, 2014)

target: T1, NPC intracellular cholesterol transporter 1 [I1061T] (Homo sapiens, UniProt O15118, I1061T); experiment: Binding affinity to FLAG/tGFP-tagged NPC1 I1061T mutant (unknown origin) expressed in HEK293 cells assessed as localization after 24 hrs by fluorescence microscopy
T1 construct: gene NPC1
Procedure, shortened: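 HEK293 cells stably expressing NPC1 I1061T-tGFP were exposed to compound for 24 h, fixed, and nuclei stained with Hoechst 33342. In the images, each cell was scored by tGFP pattern: ER 0, mixed ER+vesicle 0.5, vesicular 1. Scores were averaged to give the vesicular-localization percentage, and EC50 was taken from concentration-response. Data are mean ± standard deviation of three independent experiments.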

T1 sequence (O15118 23-1278 I1061T limits assumed): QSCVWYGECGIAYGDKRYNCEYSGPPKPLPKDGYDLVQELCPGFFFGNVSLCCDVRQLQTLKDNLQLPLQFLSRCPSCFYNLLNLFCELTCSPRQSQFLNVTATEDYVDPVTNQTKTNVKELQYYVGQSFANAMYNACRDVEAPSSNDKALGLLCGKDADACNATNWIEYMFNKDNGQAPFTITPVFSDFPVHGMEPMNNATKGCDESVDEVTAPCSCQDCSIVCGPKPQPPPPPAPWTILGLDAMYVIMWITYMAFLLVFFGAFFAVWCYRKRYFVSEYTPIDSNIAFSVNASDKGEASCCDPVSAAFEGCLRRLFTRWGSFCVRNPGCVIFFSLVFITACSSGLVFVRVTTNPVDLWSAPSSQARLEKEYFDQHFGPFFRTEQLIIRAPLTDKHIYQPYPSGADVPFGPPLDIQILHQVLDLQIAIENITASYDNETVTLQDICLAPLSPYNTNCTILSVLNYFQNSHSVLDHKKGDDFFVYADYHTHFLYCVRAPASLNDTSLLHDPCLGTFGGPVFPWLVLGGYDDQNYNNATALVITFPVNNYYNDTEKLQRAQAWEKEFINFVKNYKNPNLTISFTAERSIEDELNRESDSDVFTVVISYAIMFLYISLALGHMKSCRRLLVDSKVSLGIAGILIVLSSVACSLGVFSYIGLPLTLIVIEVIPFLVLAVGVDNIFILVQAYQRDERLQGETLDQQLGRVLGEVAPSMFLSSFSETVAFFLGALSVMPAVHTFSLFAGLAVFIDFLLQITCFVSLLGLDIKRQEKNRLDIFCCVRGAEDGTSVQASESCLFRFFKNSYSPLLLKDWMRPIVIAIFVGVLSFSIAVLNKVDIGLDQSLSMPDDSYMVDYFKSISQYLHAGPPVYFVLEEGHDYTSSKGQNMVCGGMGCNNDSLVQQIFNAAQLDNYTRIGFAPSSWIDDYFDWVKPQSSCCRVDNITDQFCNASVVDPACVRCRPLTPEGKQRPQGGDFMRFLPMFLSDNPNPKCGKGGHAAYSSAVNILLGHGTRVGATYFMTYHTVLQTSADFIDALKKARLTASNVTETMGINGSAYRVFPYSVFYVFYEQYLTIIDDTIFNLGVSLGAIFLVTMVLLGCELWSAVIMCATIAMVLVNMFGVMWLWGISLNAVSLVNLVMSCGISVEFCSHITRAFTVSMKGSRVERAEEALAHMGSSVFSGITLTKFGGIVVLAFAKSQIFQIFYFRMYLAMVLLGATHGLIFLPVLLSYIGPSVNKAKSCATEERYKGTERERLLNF

`CC(C)CCC[C@@H](C)[C@H]1CC[C@H]2[C@@H]3C(=O)C=C4C[C@@H](OCC(=O)N5CCOCC5)CC[C@]4(C)[C@H]3CC[C@]12C` and `CC(C)CCC[C@@H](C)[C@H]1CC[C@H]2[C@@H]3[C@@H](O)C=C4C[C@@H](OCC(=O)N5CCOCC5)CC[C@]4(C)[C@H]3CC[C@]12C` are within 1.5-fold of each other in EC50: 0.29 µM for the first, 0.36 µM for the second.

Going from `C[C@H](COc1cc(C(F)(F)F)cc(C(F)(F)F)c1)[C@H]1CC[C@H]2[C@@H]3C[C@@H](O)[C@@]4(O)C[C@@H](OCC(=O)N5CCOCC5)CC[C@]4(C)[C@H]3CC[C@]12C` to `C[C@H](CNC(=O)c1cc(C(F)(F)F)cc(C(F)(F)F)c1)[C@H]1CC[C@H]2[C@@H]3C[C@@H](O)[C@@]4(O)C[C@@H](OCC(=O)N5CCOCC5)CC[C@]4(C)[C@H]3CC[C@]12C`, the EC50 falls from over 10 µM to 0.086 µM.

Going from `CCN(CC)C(=O)CO[C@H]1CC[C@@]2(C)C(=CC[C@H]3[C@@H]4CC[C@H]([C@H](C)CCCC(C)(C)O)[C@@]4(C)CC[C@@H]32)C1` to `C[C@H](CCCC(C)(C)O)[C@H]1CC[C@H]2[C@@H]3CC=C4C[C@@H](OCC(=O)N(C)C)CC[C@]4(C)[C@H]3CC[C@]12C`, the EC50 falls from 4.8 µM to 1.4 µM (3.4-fold). The second is the more potent here.

Going from `CC(C)CCC[C@@H](C)[C@H]1CC[C@H]2[C@@H]3CC(=O)[C@H]4C[C@@H](O)CC[C@]4(C)[C@H]3CC[C@]12C` [5alpha-CHOLESTAN-3beta-OL-6-ONE] to `CC(C)CCC[C@@H](C)[C@H]1CC[C@H]2[C@@H]3CC(=O)[C@@]4(O)C[C@@H](O)CC[C@]4(C)[C@H]3CC[C@]12C`, the EC50 falls from 3.4 µM to 1.7 µM (2-fold).

Compared with `C[C@]12CC[C@H](O)CC1=CC[C@@H]1[C@@H]2CC[C@]2(C)C(=O)CC[C@@H]12` [Prasterone], `C[C@H](CCC(=O)N(C)C)[C@H]1CC[C@H]2[C@@H]3CC=C4C[C@@H](O)CC[C@]4(C)[C@H]3CC[C@]12C` [(4R)-4-[(1S,2R,5S,10S,11S,14R,15R)-5-hydroxy-2,15-dimethyltetracyclo[8.7.0.0^{2,7}.0^{11,15}]heptadec-7-en-14-yl]-N,N-dimethylpentanamide] is lower in EC50: over 10 µM for the first, 3.1 µM for the second.

Going from `C[C@H](CCCC(C)(C)O)[C@H]1CC[C@H]2[C@@H]3[C@@H](O)C=C4C[C@@H](O)CC[C@]4(C)[C@H]3CC[C@]12C` to `CC(C)CCC[C@@H](C)[C@H]1CC[C@H]2[C@@H]3[C@@H](O)C=C4C[C@@H](O)CC[C@]4(C)[C@H]3CC[C@]12C` [CHEBI:42989], the EC50 rises from 1.9 µM to 3.4 µM (1.8-fold). The first is the more potent here.

Compared with `CC(C)CCC[C@@H](C)[C@H]1CC[C@H]2[C@@H]3C[C@@H](O)[C@@]4(O)C[C@@H](OCC(N)=O)CC[C@]4(C)[C@H]3CC[C@]12C`, `CC(C)CCC[C@@H](C)[C@H]1CC[C@H]2[C@@H]3C[C@@H](O)[C@@]4(O)C[C@@H](O)CC[C@]4(C)[C@H]3CC[C@]12C` [CHEBI:28082] is 2-fold higher in EC50: 0.84 µM for the first, 1.7 µM for the second. The first is the more potent here.

Going from `CC(C)CCC[C@@H](C)[C@H]1CC[C@H]2[C@@H]3C(=O)C=C4C[C@@H](O)CC[C@]4(C)[C@H]3CC[C@]12C` [CHEBI:64294] to `C[C@H](CCCC(C)(C)O)[C@H]1CC[C@H]2[C@@H]3C(=O)C=C4C[C@@H](O)CC[C@]4(C)[C@H]3CC[C@]12C`, the EC50 falls from 8.7 µM to 1.5 µM (5.8-fold). The second is the more potent here.

First: C[C@H](CCCC(C)(C)O)[C@H]1CC[C@H]2[C@@H]3CC=C4C[C@@H](OCC(=O)N5CCOCC5)CC[C@]4(C)[C@H]3CC[C@]12C
Second: C[C@H](CCCC(C)(C)O)[C@H]1CC[C@H]2[C@@H]3CC=C4C[C@@H](O)CC[C@]4(C)[C@H]3CC[C@]12C [(1S,2R,5S,10S,11S,14R,15R)-14-[(2R)-6-hydroxy-6-methylheptan-2-yl]-2,15-dimethyltetracyclo[8.7.0.0^{2,7}.0^{11,15}]heptadec-7-en-5-ol]
The EC50 of the first is 3.8-fold lower: 0.88 µM for the first, 3.3 µM for the second. The first is the more potent here.

Compared with `CC(C)C(=O)NC[C@@H](C)[C@H]1CC[C@H]2[C@@H]3C[C@@H](O)[C@@]4(O)C[C@@H](OCC(=O)N5CCOCC5)CC[C@]4(C)[C@H]3CC[C@]12C`, `C[C@H](CNC(=O)N(C)C)[C@H]1CC[C@H]2[C@@H]3C[C@@H](O)[C@@]4(O)C[C@@H](OCC(=O)N5CCOCC5)CC[C@]4(C)[C@H]3CC[C@]12C` is 18-fold higher in EC50: 0.37 µM for the first, 6.8 µM for the second. The first is the more potent here.

First: CC[C@H](/C=C/[C@@H](C)[C@H]1CC[C@H]2[C@@H]3C[C@@H](O)[C@@]4(O)C[C@@H](OCC(=O)N5CCOCC5)CC[C@]4(C)[C@H]3CC[C@]12C)C(C)C
Second: CC(C)CCC[C@@H](C)[C@H]1CC[C@H]2[C@@H]3C[C@@H](O)[C@@]4(O)C[C@@H](OCC(=O)N5CCOCC5)CC[C@]4(C)[C@H]3CC[C@]12C
The EC50 of the first is 2.4-fold higher: 0.36 µM for the first, 0.15 µM for the second. The second is the more potent here.

Compared with `CC(C)CCC[C@@H](C)[C@H]1CC[C@H]2[C@@H]3C[C@@H](O)[C@@]4(O)C[C@@H](OCC(=O)N5CCCCC5)CC[C@]4(C)[C@H]3CC[C@]12C`, `CC(C)CCC[C@@H](C)[C@H]1CC[C@H]2[C@@H]3C[C@@H](O)[C@@]4(O)C[C@@H](OCCN5CCOCC5)CC[C@]4(C)[C@H]3CC[C@]12C` is 1.8-fold lower in EC50: 1.8 µM for the first, 1 µM for the second. The second is the more potent here.

First: CCN(CC)C(=O)CC[C@@H](C)[C@H]1CC[C@H]2[C@@H]3CC=C4C[C@@H](O)CC[C@]4(C)[C@H]3CC[C@]12C
Second: CC(C)CC[C@H](O)[C@@H](C)[C@H]1CC[C@H]2[C@@H]3CC=C4C[C@@H](O)CC[C@]4(C)[C@H]3CC[C@]12C [(1S,2R,5S,10S,11S,14R,15S)-14-[(2S,3S)-3-hydroxy-6-methylheptan-2-yl]-2,15-dimethyltetracyclo[8.7.0.0^{2,7}.0^{11,15}]heptadec-7-en-5-ol]
The EC50 of the first is 1.7-fold lower: 1.7 µM for the first, 2.9 µM for the second.

First: C[C@H](CCCC(C)(C)O)[C@H]1CC[C@H]2[C@@H]3C[C@@H](O)[C@@]4(O)C[C@@H](O)CC[C@]4(C)[C@H]3CC[C@]12C
Second: CC(C)CCC[C@@H](C)[C@H]1CC[C@H]2[C@@H]3CC[C@@]4(O)[C@@H](O)[C@@H](O)CC[C@]4(C)[C@H]3CC[C@]12C [Cholestane-3b,4b,5a-triol]
The EC50 of the first is 2.5-fold lower: 1.7 µM for the first, 4.3 µM for the second.

Compared with `CC(C)CCC[C@@H](C)[C@H]1CC[C@H]2[C@@H]3[C@@H](O)C=C4C[C@@H](OCCO)CC[C@]4(C)[C@H]3CC[C@]12C`, `CC(C)CCC[C@@H](C)[C@H]1CC[C@H]2[C@@H]3[C@@H](O)C=C4C[C@@H](OC(=O)N5CCOCC5)CC[C@]4(C)[C@H]3CC[C@]12C` is 1.8-fold higher in EC50: 3.4 µM for the first, 6.1 µM for the second. The first is the more potent here.

First: CCN(CC)CCO[C@H]1CC[C@@]2(C)C(=CC[C@H]3[C@@H]4CC[C@H]([C@H](C)CCCC(C)(C)O)[C@@]4(C)CC[C@@H]32)C1
Second: C[C@H](CCCC(C)(C)O)[C@H]1CC[C@H]2[C@@H]3CCC4=CC(=O)CC[C@]4(C)[C@H]3CC[C@]12C
The EC50 of the first is 2.5-fold higher: 9.9 µM for the first, 4 µM for the second. The second is the more potent here.

For `CC(C)CCC[C@@H](C)[C@H]1CC[C@H]2[C@@H]3C[C@@H](O)[C@@]4(O)C[C@@H](OCC(=O)N(CCO)CCO)CC[C@]4(C)[C@H]3CC[C@]12C`, the EC50 was 0.56 µM.
